Results published in ChEMBL document CHEMBL1126280, “Development of a novel series of styrylquinoline compounds as high-affinity leukotriene D4 receptor antagonists: synthetic and structure-activity studies leading to the discovery of (+-)-3-[[[3-[2-(7-chloro-2-quinolinyl)-(E)-ethenyl]phenyl][[3- (dimethylamino)-3-oxopropyl]thio]methyl]thio]propionic …” (J Med Chem, 1992).

Legend:
Cavia porcellus = experiment: Compound was evaluated in vivo for its effective dose against bronchoconstriction induced by LTD4 (0.2 ug/kg, iv) in anesthetized guinea pigs followed by id administration; type: functional
Method in brief: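 Anesthetized guinea pigs were dosed once intraduodenally and challenged with LTD4 (0.2 μg/kg iv) 10, 30 and 50 min later. The effective dose is the minimum id dose giving over 50% inhibition of bronchoconstriction within 50 min. The number of experiments is reported with each value.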

Rattus norvegicus [1] = experiment: Compound was evaluated in vivo for inhibition of dyspnea induced by a 5 min aerosol of ovalbumin in 6 hyperreactive rats for each of three doses; type: functional
Method in brief: (§1)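 Oral dosing in hyperreactive rats. Dyspnea was provoked by a 5 min ovalbumin aerosol. Six rats were used at each of three doses. The ED50 was derived from the percent inhibition of dyspnea across those doses.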

[2] = biological target: T1, Cysteinyl leukotriene receptor 1 (Cavia porcellus, UniProt Q2NNR5); experiment: (§2) In vitro inhibition of [3H]LTD4 binding to guinea pig lung membranes; type: tissue-based, Membrane
T1 sequence (Q2NNR5 whole entry): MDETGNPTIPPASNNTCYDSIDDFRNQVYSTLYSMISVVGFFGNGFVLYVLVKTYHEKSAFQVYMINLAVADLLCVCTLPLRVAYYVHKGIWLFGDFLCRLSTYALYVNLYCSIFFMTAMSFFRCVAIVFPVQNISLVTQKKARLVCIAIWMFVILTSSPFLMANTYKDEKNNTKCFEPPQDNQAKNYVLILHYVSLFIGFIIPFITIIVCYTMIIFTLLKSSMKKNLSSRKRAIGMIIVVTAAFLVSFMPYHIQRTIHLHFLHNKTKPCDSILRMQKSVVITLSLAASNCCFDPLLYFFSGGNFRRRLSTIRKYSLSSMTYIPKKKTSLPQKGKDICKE

[3] = biological target: T1, Cysteinyl leukotriene receptor 1; experiment: as §2; type: functional, tissue-based, Membrane
Rattus norvegicus [4] = experiment: Compound was evaluated in vivo for inhibition of dyspnea induced by a 5 min aerosol of ovalbumin in 6 hyperreactive rats at dose of 0.5 mg/Kg; type: functional
Method in brief: (§3)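 Oral single-dose test in hyperreactive rats, six animals, with dyspnea provoked by a 5 min ovalbumin aerosol. The value is the percent inhibition of dyspnea at the one stated dose.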

[5] = biological target: T2, Cysteinyl leukotriene receptor 1 (Cavia porcellus) (UniProt Q2NNR5); experiment: In vitro inhibition of [3H]LTD4 binding to guinea pig lung membranes at 1 uM; type: functional, tissue-based; conditions: Membrane
T2 sequence (whole entry): T1 sequence (Q2NNR5 whole entry)

Rattus norvegicus [6] = experiment: Compound was evaluated in vivo for inhibition of dyspnea induced by a 5 min aerosol of ovalbumin in six hyperactive rats for each of three doses; type: functional; method in brief: as §1
Rattus norvegicus [7] = experiment: Compound was evaluated in vivo for inhibition of dyspnea induced by a 5 min aerosol of ovalbumin in 6 hyperreactive rats at dose of 1.5 mg/Kg; type: functional; method in brief: as §3

COC(=O)COc1cccc(/C=C/c2ccc3ccccc3n2)c1
Effective dose (Cavia porcellus): 10 mg/kg | ED50 (Rattus norvegicus [1]): 2 mg/kg

CN(C)C(=O)CCSC(SCCC(=O)O)c1cccc(SCc2ccc3ccc(Cl)cc3n2)c1 (stereo unspecified)
IC50 [2]: 89 nM

CN(C)CCSC(SCCC(=O)O)c1cccc(/C=C/c2ccc3ccc(Cl)cc3n2)c1 (stereo unspecified)
IC50 [2]: 60 nM

O=C(O)CCSC(SCCC(=O)O)c1cccc(C2CC2c2ccc3ccc(Cl)cc3n2)c1 (stereo unspecified)
IC50 [2]: 32 nM

O=C([O-])CCCOc1cccc(/C=C/c2ccc3cc(Cl)c(Cl)cc3n2)c1.[Na+]
Effective dose (Cavia porcellus): 1 mg/kg | ED50 (Rattus norvegicus [1]): 0.5 mg/kg

O=C(O)CCSC(SCCC(=O)O)c1cccc(NC(=O)c2ccc3ccccc3n2)c1
IC50 [2]: 440 nM

C(=C\c1ccc2ccccc2n1)/c1ccccc1
IC50 [2]: 6000 nM

COC(=O)COc1cccc(/C=C/c2ccc3cc(C)ccc3n2)c1
Effective dose (Cavia porcellus): >10 mg/kg | IC50 [3]: 930 nM

C(=C\c1ccc2ccccc2n1)/c1ccncc1
IC50 [2]: 3300 nM

O=C([O-])CCCOc1cccc(/C=C/c2ccc3ccc(Cl)cc3n2)c1.[Na+]
Effective dose (Cavia porcellus): 2.5 mg/kg | inhibition in vivo at 0.5 mg/kg (Rattus norvegicus [4]): 41%

CCCC/C=C/c1ccc2nc(/C=C/c3cccc(OCC(=O)OC)c3)ccc2c1
inhibition [5]: 12%

C(=C\c1ccc2ccccc2n1)/c1cccnc1
IC50 [2]: 6000 nM

O=C(O)CCSC(SCCC(=O)N1CCOCC1)c1cccc(/C=C/c2ccc3ccc(Cl)cc3n2)c1 (stereo unspecified)
Effective dose (Rattus norvegicus [1]): 0.15 mg/kg | Inhibition (Rattus norvegicus [6]): 43% | IC50 [2]: 2.2 nM

NC(=O)CCSC(SCCC(=O)O)c1cccc(/C=C/c2ccc3ccc(Cl)cc3n2)c1 (stereo unspecified)
Effective dose (Cavia porcellus): 0.5 mg/kg | IC50 [2]: 0.3 nM

O=C([O-])CCCOc1cccc(/C=C/c2ccc3cc(Cl)ccc3n2)c1.[Na+]
Effective dose (Cavia porcellus): 5 mg/kg | inhibition in vivo at 1.5 mg/kg (Rattus norvegicus [7]): 40%

CN(C)C(=O)CCSC(SCCC(=O)O)c1cccc(/C=C/c2ccc3ccc(Cl)cc3n2)c1 (stereo unspecified) [MK-571]
Effective dose (Cavia porcellus): 0.1 mg/kg | ED50 (Rattus norvegicus [1]): 0.07 mg/kg | IC50 [2]: 0.8 nM

O=C(O)CCSC(SCCC(=O)O)c1cccc(CCCc2ccc3ccc(Cl)cc3n2)c1
IC50 [2]: 250 nM

O=C(O)CCCOc1cccc(/C=C/c2ccc3ccccc3c2)c1
inhibition [5]: 11%

O=C([O-])CCCOc1cccc(/C=C/c2ccc3c(Cl)cccc3n2)c1.[Na+]
Effective dose (Cavia porcellus): >5 mg/kg

O=C(O)CCSC(SCCC(=O)O)c1cccc(CCc2ccc3ccc(Cl)cc3n2)c1
IC50 [2]: 57 nM

O=C(O)CCSC(SCCC(=O)O)c1cccc(OCc2ccc3ccc(Cl)cc3n2)c1
IC50 [2]: 13.6 nM

CC(Oc1cccc(Sc2ccc3ccc(Cl)cc3n2)c1)C(=O)O (stereo unspecified)
inhibition [5]: 24%

CCOC(=O)CCCOc1cccc(/C=C/c2ccc3ccccc3n2)c1
Effective dose (Cavia porcellus): 5 mg/kg | ED50 (Rattus norvegicus [1]): 1.5 mg/kg

O=C(O)CCSC(SCCC(=O)O)c1cccc(/C=C/c2ccc3ccc(Cl)cc3n2)c1
Effective dose (Cavia porcellus): 0.5 mg/kg | ED50 (Rattus norvegicus [1]): 0.1 mg/kg
